Laboratory results from ChEMBL document CHEMBL4152200, “Targeting the entrance channel of NNIBP: Discovery of diarylnicotinamide 1,4-disubstituted 1,2,3-triazoles as novel HIV-1 NNRTIs with high potency against wild-type and E138K mutant virus” (Eur J Med Chem, 2018).

How the values were obtained:
[1] = tested on: Human immunodeficiency virus 1; assay: Antiviral activity against HIV1 harboring reverse transcriptase L100I mutant infected in human MT4 cells assessed as inhibition of viral replication after 5 days by MTT assay; type: functional, organism-based; conditions: Human immunodeficiency virus 1, MT4, 120 h
[2] = tested on: Human immunodeficiency virus 1; assay: Antiviral activity against HIV-1 RES056 harboring reverse transcriptase K103N/Y181C double mutant infected in human MT4 cells assessed as inhibition of viral replication after 5 days by MTT assay; type: functional, organism-based; conditions: Human immunodeficiency virus 1, RES056, MT4, 120 h
[3] = tested on: MT4; assay: Cytotoxicity against human MT4 cells assessed as decrease in cell viability after 5 days by MTT assay; type: cell-based; conditions: mt4, 120 h
Method in brief: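 Mock-infected MT-4 cells, exponentially growing, seeded with compound in culture medium without virus; run in parallel with the antiviral assay. Viability read spectrophotometrically by MTT reduction five days later.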

[4] = tested on: Human immunodeficiency virus 1; assay: Resistance factor, ratio of EC50 for HIV1 harboring reverse transcriptase L100I mutant to EC50 for wild-type HIV-1 3B; type: functional
Method in brief: (§1)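 Resistance fold is EC₅₀ against the mutant strain divided by EC₅₀ against WT IIIB. Both EC₅₀ values come from the 5-day MTT protection assay in MT-4 cells infected with 100–300 CCID₅₀ of virus.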

[5] = Selectivity index, ratio of CC50 for human MT4 cells to EC50 for HIV1 harboring reverse transcriptase E138K mutant; type: toxicity; conditions: read-out: Ratio CC50/EC50
Method in brief: (§2)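 SI is CC₅₀ divided by EC₅₀, both by MTT after 5 days in MT-4 cells. CC₅₀ comes from mock-infected cultures run in parallel and is the concentration reducing their viability by 50%. EC₅₀ comes from cultures infected with the given mutant strain at 100–300 CCID₅₀.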

[6] = Selectivity index, ratio of CC50 for human MT4 cells to EC50 for HIV-1 RES056 harboring reverse transcriptase K103N/Y181C double mutant infected in human MT4 cells; type: toxicity, cell-based; conditions: read-out: Ratio CC50/EC50; method in brief: as §2
[7] = Selectivity index, ratio of CC50 for human MT4 cells to EC50 for HIV1 harboring reverse transcriptase F227L/V106A mutant; type: toxicity; conditions: read-out: Ratio CC50/EC50; method in brief: as §2
[8] = tested on: Human immunodeficiency virus 1; assay: Antiviral activity against wild-type HIV-1 3B infected in human MT4 cells assessed as inhibition of viral replication after 5 days by MTT assay; type: functional, organism-based; conditions: Human immunodeficiency virus 1, 3B, MT4, 120 h
[9] = tested on: Human immunodeficiency virus 1; assay: Resistance factor, ratio of EC50 for HIV1 harboring reverse transcriptase E138K mutant to EC50 for wild-type HIV-1 3B; type: functional; method in brief: as §1
[10] = Selectivity index, ratio of CC50 for human MT4 cells to EC50 for HIV1 harboring reverse transcriptase K103N mutant; type: toxicity; conditions: read-out: Ratio CC50/EC50; method in brief: as §2
[11] = tested on: Human immunodeficiency virus 1; assay: Antiviral activity against HIV1 harboring reverse transcriptase K103N mutant infected in human MT4 cells assessed as inhibition of viral replication after 5 days by MTT assay; type: functional, organism-based; conditions: Human immunodeficiency virus 1, MT4, 120 h
[12] = tested on: Human immunodeficiency virus 1; assay: Resistance factor, ratio of EC50 for HIV1 harboring reverse transcriptase Y188L mutant to EC50 for wild-type HIV-1 3B; type: functional; method in brief: as §1
[13] = tested on: Human immunodeficiency virus 1; assay: Antiviral activity against HIV1 harboring reverse transcriptase F227L/V106A double mutant infected in human MT4 cells assessed as inhibition of viral replication after 5 days by MTT assay; type: functional, organism-based; conditions: Human immunodeficiency virus 1, MT4, 120 h
[14] = tested on: Human immunodeficiency virus 1; assay: Antiviral activity against HIV1 harboring reverse transcriptase Y188L mutant infected in human MT4 cells assessed as inhibition of viral replication after 5 days by MTT assay; type: functional, organism-based; conditions: Human immunodeficiency virus 1, MT4, 120 h
Method in brief: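 MT-4 cells in exponential growth, resuspended into wells holding HIV-1 stock (IIIB, RES056 K103N/Y181C, F227L/V106A, L100I, K103N, E138K, Y181C or Y188L) at 100–300 CCID₅₀, or into mock-infected wells. Viability read by MTT reduction to formazan, measured spectrophotometrically 5 days post-infection. EC₅₀ is the concentration giving 50% protection against virus-induced cytotoxicity.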

[15] = Selectivity index, ratio of CC50 for human MT4 cells to EC50 for HIV1 harboring reverse transcriptase L100I mutant; type: toxicity; conditions: read-out: Ratio CC50/EC50; method in brief: as §2
[16] = Selectivity index, ratio of CC50 for human MT4 cells to EC50 for HIV1 harboring reverse transcriptase Y188L mutant; type: toxicity; conditions: read-out: Ratio CC50/EC50; method in brief: as §2
[17] = tested on: Human immunodeficiency virus 1; assay: Resistance factor, ratio of EC50 for HIV1 harboring reverse transcriptase Y181C mutant to EC50 for wild-type HIV-1 3B; type: functional; method in brief: as §1
[18] = Selectivity index, ratio of CC50 for human MT4 cells to EC50 for HIV1 harboring reverse transcriptase Y181C mutant; type: toxicity; conditions: read-out: Ratio CC50/EC50; method in brief: as §2
[19] = tested on: Human immunodeficiency virus 1; assay: Resistance factor, ratio of EC50 for HIV1 harboring reverse transcriptase K103N mutant to EC50 for wild-type HIV-1 3B; type: functional; method in brief: as §1
[20] = tested on: Human immunodeficiency virus 1; assay: Antiviral activity against HIV1 harboring reverse transcriptase E138K mutant infected in human MT4 cells assessed as inhibition of viral replication after 5 days by MTT assay; type: functional, organism-based; conditions: Human immunodeficiency virus 1, MT4, 120 h
[21] = tested on: Human immunodeficiency virus 1; assay: Antiviral activity against HIV1 harboring reverse transcriptase Y181C mutant infected in human MT4 cells assessed as inhibition of viral replication after 5 days by MTT assay; type: functional, organism-based; conditions: Human immunodeficiency virus 1, MT4, 120 h
[22] = tested on: Human immunodeficiency virus 1; assay: Resistance factor, ratio of EC50 for HIV1 harboring reverse transcriptase F227L/V106A mutant to EC50 for wild-type HIV-1 3B; type: functional; method in brief: as §1
[23] = Selectivity index, ratio of CC50 for human MT4 cells to EC50 for wild-type HIV1 3B; type: toxicity; conditions: read-out: Ratio CC50/EC50
Method in brief: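 Wild-type HIV-1 IIIB at 100–300 CCID50 added to MT-4 cells with compound, with mock-infected wells in parallel. MTT viability was read at day 5. […] SI = CC50/EC50.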

SMILES | EC50 [1] | EC50 [2] | CC50 [3] | EC50 [8] | EC50 [11] | EC50 [13] | EC50 [14] | further results
Cc1cc(C)c(Oc2cc(Nc3ccc(C#N)cc3)ncc2C(=O)NCc2cn(CC(N)=O)nn2)c(C)c1 | 3520 nM | 5330 nM | 24000 nM | 172 nM | 1030 nM | 1800 nM | 4460 nM | Ratio EC50 [4]: 20.5; selectivity ratio [5]: 159; selectivity ratio [6]: 5; selectivity ratio [7]: 13; Ratio EC50 [9]: 0.9; selectivity ratio [10]: 23; Ratio EC50 [12]: 25.9; selectivity ratio [15]: 7; selectivity ratio [16]: 5; Ratio EC50 [17]: 4.8; selectivity ratio [18]: 29; Ratio EC50 [19]: 6; EC50 [20]: 150 nM; EC50 [21]: 830 nM; Ratio EC50 [22]: 10.5; selectivity ratio [23]: 139
Cc1cc(C)c(Oc2cc(Nc3ccc(C#N)cc3)ncc2C(=O)NCc2cn(Cc3ccccc3F)nn2)c(C)c1 |  | > 222000 nM | > 222000 nM | 95 nM |  |  |  | 
Cc1cc(C)c(Oc2cc(Nc3ccc(C#N)cc3)ncc2C(=O)NCc2cn(Cc3ccccc3Cl)nn2)c(C)c1 |  | > 188000 nM | ≥ 188000 nM | 104 nM |  |  |  | 
Cc1cc(C)c(Oc2cc(Nc3ccc(C#N)cc3)ncc2C(=O)NCc2cn(Cc3cccc(F)c3)nn2)c(C)c1 |  | > 205000 nM | ≥ 205000 nM | 79 nM |  |  |  | 
Cc1cc(C)c(Oc2cc(Nc3ccc(C#N)cc3)ncc2C(=O)NCc2cn(Cc3cccc([N+](=O)[O-])c3)nn2)c(C)c1 |  | > 156000 nM | ≥ 156000 nM | 37 nM |  |  |  | 
CCOC(=O)Cn1cc(CNC(=O)c2cnc(Nc3ccc(C#N)cc3)cc2Oc2c(C)cc(C)cc2C)nn1 |  | > 9530 nM | 9530 nM | 653 nM |  |  |  | selectivity ratio [6]: < 1; selectivity ratio [23]: 15
Cc1cc(C)c(Oc2cc(Nc3ccc(C#N)cc3)ncc2C(=O)NCc2cn(Cc3ccc(Cl)cc3)nn2)c(C)c1 |  | > 120000 nM | ≥ 120000 nM | 194 nM |  |  |  | 
Cc1cc(C)c(Oc2cc(Nc3ccc(C#N)cc3)ncc2C(=O)NCc2cn(Cc3ccc(F)cc3)nn2)c(C)c1 |  | > 153000 nM | ≥ 153000 nM | 74 nM |  |  |  | 
CC(=O)Cn1cc(CNC(=O)c2cnc(Nc3ccc(C#N)cc3)cc2Oc2c(C)cc(C)cc2C)nn1 | 1000 nM | 2210 nM | 19400 nM | 29 nM | 260 nM | 590 nM | 3200 nM | Ratio EC50 [4]: 34.5; selectivity ratio [5]: 756; selectivity ratio [6]: 9; selectivity ratio [7]: 33; Ratio EC50 [9]: 0.9; selectivity ratio [10]: 73; Ratio EC50 [12]: 110.3; selectivity ratio [15]: 19; selectivity ratio [16]: 6; Ratio EC50 [17]: 5.5; selectivity ratio [18]: 123; Ratio EC50 [19]: 9; EC50 [20]: 26 nM; EC50 [21]: 160 nM; Ratio EC50 [22]: 20.3; selectivity ratio [23]: 670
CC(C)Nc1cccnc1N1CCN(C(=O)c2cc3cc(NS(C)(=O)=O)ccc3[nH]2)CC1 [DELAVIRDINE] | 2540 nM |  |  | 38 nM | 3000 nM | 2270 nM | 840 nM | Ratio EC50 [4]: 66.8; Ratio EC50 [9]: 1.3; Ratio EC50 [12]: 22.1; Ratio EC50 [17]: 64.7; Ratio EC50 [19]: 78.9; EC50 [20]: 51 nM; EC50 [21]: 2460 nM; Ratio EC50 [22]: 59.7
Cc1cc(C#N)cc(C)c1Oc1nc(Nc2ccc(C#N)cc2)nc(N)c1Br [ETRAVIRINE] |  |  |  |  |  | 5 nM | 11 nM | 
Cc1cn([C@H]2C[C@H](N=[N+]=[N-])[C@@H](CO)O2)c(=O)[nH]c1=O [ZIDOVUDINE] | 5 nM | 11 nM | > 7480 nM |  | 8 nM |  |  | 
